Measured values published in ChEMBL document CHEMBL1145822, “4-Aryl-3-(hydroxyalkyl)quinolin-2-ones: novel maxi-K channel opening relaxants of corporal smooth muscle targeted for erectile dysfunction” (J Med Chem, 2003).

How the values were obtained:
Format in all cases: functional
Oryctolagus cuniculus [1] = species: Oryctolagus cuniculus; assay: Percentage inhibition of isometric force in response to 10 uM compound in isolated rabbit corpus cavernosum precontracted with 3 uM phenylephrine
Summary of the method: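 New Zealand white rabbit (3.4–3.7 kg) corpus cavernosum strips (3–5 mm) in oxygenated modified Krebs Henseleit bicarbonate buffer, 37 °C, equilibrated ≥1 h at 1.0 g resting tension; contracted with phenylephrine 3 μM to steady force before compound; isometric force read; percent inhibition of phenylephrine-induced force relative to vehicle control.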

Xenopus laevis = species: Xenopus laevis; assay: Effect of compound (20 uM) on maxi-K-mediated outward current in Xenopus laevis oocytes expressing the cloned hSlo maxi-K channels was determined
Summary of the method: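 Two-electrode voltage clamp of Xenopus laevis oocytes expressing cloned hSlo maxi-K channels; single 20 μM drug concentration applied, measuring iberiotoxin-sensitive outward K⁺ current in at least five oocytes per compound; result given as mean percent change in hSlo current versus drug-free control (100%).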

Oryctolagus cuniculus [2] = species: Oryctolagus cuniculus; assay: Tested for concentration dependent relaxation over a period of 90 min in isolated rabbit corpus cavernosum.; conditions: 1.5 h

Structure (SMILES)	Inhibition (Oryctolagus cuniculus [1]) [%]	Increase (Xenopus laevis) [%]	IC50 (Oryctolagus cuniculus [2]) [µM]
O=c1[nH]c2ccc(C(F)(F)F)cc2c(-c2cc(Cl)ccc2O)c1CCO [BMS-223131]	83.7	378	5
OCCCc1c(O)nc2ccc(C(F)(F)F)cc2c1-c1cc(Cl)ccc1O	43	292	–
COc1ccc(Cl)cc1-c1c(CO)c(O)nc2ccc(C(F)(F)F)cc12	–	114	–
COc1ccc(Cl)cc1-c1c(CCO)c(O)nc2ccc(C(F)(F)F)cc12	26.8	211	–
COc1ccc(Cl)cc1-c1c(/C=C/CO)c(O)nc2ccc(C(F)(F)F)cc12	31.8	223	–
OC/C=C/c1c(O)nc2ccc(C(F)(F)F)cc2c1-c1cc(Cl)ccc1O	46	257	–
O=c1[nH]c2cc(C(F)(F)F)ccc2n1-c1cc(Cl)ccc1O	31	132	–
COc1ccc(Cl)cc1-c1c(CCCO)c(O)nc2ccc(C(F)(F)F)cc12	35.7	258	–
OCc1c(O)nc2ccc(C(F)(F)F)cc2c1-c1cc(Cl)ccc1O	36	198	–
